Tests used:
[1] = test system: Pelophylax lessonae; assay: Ratio of the concentrations of tonic block to that of phasic block; type: functional
[2] = test system: Pelophylax lessonae; assay: Relative potency producing phasic block, relative to mexileitine
[3] = Half-maximal concentration producing a phasic block (cumulative sodium current reduction at 10 HZ stimulation frequency) in Rana esculenta muscle; type: functional, tissue-based, Muscle tissue
In short: (§1)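 Three-vaseline-gap voltage clamp on single fibers microdissected from the ventral branch of Rana esculenta semitendinosus. After 10 min equilibration, Na⁺ currents recorded at 10 °C from a holding potential of -100 mV. Compounds diluted daily from stocks in physiological/external solution, DMSO at most 0.2%. IC50 from a nonlinear least-squares fit of concentration-response curves; data as mean ± SEM.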

[4] = Half-maximal concentration producing a tonic block (blocking sodium channels at resting conditions during infrequent depolarizing pulses) in Rana esculenta muscle; type: functional, tissue-based, Muscle tissue; in short: as §1

Row | IC50 [3] [µM] | IC50 [4] [µM] | SMILES | Ratio [1] | Relative potency [2]
1 | 23 | 54 | Cc1cccc(C)c1OC[C@@H](C)N [(R)-MEXILETINE] | 2 | 1
2 | 27 | 114 | Cc1cccc(C)c1OC[C@H](C)N [(S)-MEXILETINE] | 4 | 1
3 | 29 | 83 | Cc1cccc(C)c1OCC(C)N (stereo unspecified) [MEXILETINE] | 3 | 

From ChEMBL document CHEMBL1145909, “Optically active mexiletine analogues as stereoselective blockers of voltage-gated Na(+) channels” (J Med Chem, 2003)
